Active and inactive are the calls of the source. The calls are words filed in the database; no cut-off is given here.
Legend:
[1] = Cytotoxicity against human HeLaS3 cells after 48 hrs by WST8 assay; type: functional, cell-based; details: HeLa S3, 48 h
Summary of the method: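 HeLa S3 seeded at 3 × 10^3 cells/well, left overnight, then given a range of compound concentrations for 48 h. WST-8 added for 2 h and absorbance read at 450 nm. Viability (% control) = (sample − blank)/(0 µM well − blank) × 100. Cells in DMEM + 10% FCS, 37 °C, 5% CO2.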

HeLa S3 [2] = test: Ratio of glaziovianin A IC50 to compound IC50 for human HeLaS3 cells; type: functional
[3] = Cell cycle arrest in human HeLaS3 cells assessed as accumulation at G2/M phase at 1 uM after 24 hrs by flow cytometric analysis; type: functional, cell-based; details: HeLa S3
Summary of the method: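 HeLa S3 cells at 3 × 10^4 cells/mL exposed to compound for 24 h, harvested, fixed in 70% EtOH at -20 °C, stained with propidium iodide; DNA content read by flow cytometry. DMSO-treated cells as control. Cells kept in DMEM with 10% FCS at 37 °C, 5% CO2.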

HeLa S3 [4] = test: Induction of mitotic arrest in human HeLaS3 cells assessed as abnormal multipolar spindles at 1 uM after 6 hrs by immunofluorescence staining; type: functional, cell-based
Summary of the method: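 HeLa S3 at 3 × 10^4 cells/mL grown on coverslips, treated 6 h, fixed in -20 °C MeOH for 5 min. Anti-α-tubulin DM1A (1:250) in PBS with 0.5% BSA for 1 h at 37 °C, then Alexa488 anti-mouse IgG (1:2000) for 1 h. DAPI 0.1 µg/mL for chromosomes; spindles examined by fluorescence microscopy. DMSO control.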

Structure (SMILES) | IC50 [1] [µM] | Ratio IC50 (HeLa S3 [2]) | Activity [3] | Activity (HeLa S3 [4])
COc1cc2occ(-c3c(Br)c(OC)c4c(c3OC)OCO4)c(=O)c2cc1OC | 67.8 | 0.009 |  | 
COc1cc2c(=O)c(-c3cc(OC)c4c(c3OC)OCO4)coc2cc1OC1O[C@H](COC(C)=O)[C@@H](OC(C)=O)[C@H](OC(C)=O)[C@H]1OC(C)=O (mixture of isomers) | > 100 |  |  | 
C#CCOc1cc2occ(-c3cc(OC)c4c(c3OC)OCO4)c(=O)c2cc1OC | 0.17 | 3.5 | Active | Active
COc1cc2c(=O)c(-c3cc(OC)c4c(c3OC)OCO4)coc2cc1OC/C=C/CCC(=O)NCCCCCCNC(=O)CCCC[C@@H]1SC[C@@H]2NC(=O)N[C@@H]21 | 15.5 | 0.038 |  | 
COc1cc(-c2coc3cc(OC)c(OC)c(OC)c3c2=O)c(OC)c2c1OCO2 | > 100 |  |  | 
COc1cc2occ(-c3cc(OC)c4c(c3OC)OC(C)(C)O4)c(=O)c2cc1OC | > 100 |  |  | 
C=CCOc1cc2occ(-c3cc(OC)c4c(c3OC)OCO4)c(=O)c2cc1OC | 0.46 | 1.3 | Active | Active
COc1cc2c(=O)c(-c3cc(OC)c4c(c3OC)OCO4)coc2cc1O | > 100 |  |  | 
COc1cc2occ(-c3cc(OC)c(OC)c(OC)c3OC)c(=O)c2cc1OC | 22 | 0.027 |  | 
COc1cc2c(=O)c(-c3cc(OC)c4c(c3OC)OCO4)coc2cc1OCC(O)CO (stereo not drawn) | > 100 |  |  | 
COc1cc2c(=O)c(-c3cc(OC)c4c(c3OC)OCO4)coc2cc1OCCCCCC(=O)NCCCCCCNC(=O)CCCC[C@@H]1SC[C@@H]2NC(=O)N[C@@H]21 | 15.2 | 0.039 |  | 
COc1cc2c(=O)c(-c3cc(OC)c4c(c3OC)OCO4)coc2cc1OCc1ccccc1 | 0.19 | 3.1 | Active | Active
COc1cc2occ(-c3ccc4c(c3)OCO4)c(=O)c2cc1OC |  | 0.01 |  | 
COc1cc2c(=O)c(-c3cc(OC)c4c(c3OC)OCO4)coc2cc1OC1CCCCO1 (stereo not drawn) | > 100 |  |  | 
COc1cc2c(=O)c(-c3cc(OC)c4c(c3OC)OCO4)coc2cc1OC1O[C@H](CO)[C@@H](O)[C@H](O)[C@H]1O (mixture of isomers) | > 100 |  |  | 
COc1cc2occ(-c3cc(OC)c4c(c3OC)OCO4)c(=O)c2cc1OC [GLAZIOVIANIN A] | 0.59 |  | Active | Active
COc1cc2c(=O)c(-c3cc(OC)c4c(c3OC)OCO4)coc2cc1OC/C=C/CCC(=O)NCCCCCCNC(=O)CCCC1=C2C(C)=CC(C)=[N+]2[B-](F)(F)n2c(C)cc(C)c21 | 17.4 | 0.034 |  | 

Reference: ChEMBL document CHEMBL2146449, “Design, synthesis, and biological evaluation of the analogues of glaziovianin A, a potent antitumor isoflavone” (Bioorg Med Chem, 2012)
